Test results taken from ChEMBL document CHEMBL1255364, “Delayed development of linezolid resistance in Staphylococcus aureus following exposure to low levels of antimicrobial agents” (2008).
Converted amounts (≈) assume the structure as drawn. The source made the active and inactive calls. No cut-off for these calls is given here.

How the values were obtained:
Staphylococcus aureus [1] = assay: Suppression of resistance related recombination in Staphylococcus aureus RN4220 at 0.25 times IC50 at 42 degC
Staphylococcus aureus [2] = assay: Suppression of drug resistance development in recA-deficient Staphylococcus aureus KB103 assessed as prolonged length of subculture to develop Linezolid resistance at 4 times MIC and 0.25 times IC50 after 20 days; type: functional, organism-based
Outline: (§1)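 Stationary-phase MHB cultures were exposed for 6 h to linezolid at 4× MIC, with secondary agent(s) at 0.25× IC50. IC50 was the concentration halving growth rate by culture absorbance. A 5 μl aliquot was transferred to fresh drug-free medium and the cycle repeated. […] Four runs were done, with days to resistance averaged to the nearest day.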

Staphylococcus aureus [3] = assay: Suppression of drug resistance development in Staphylococcus aureus RN4220 assessed as prolonged length of subculture to develop Linezolid resistance at 4 times MIC and 0.25 times IC50 after 25 days; type: functional, organism-based
Outline: as §1

Staphylococcus aureus [4] = assay: Suppression of drug resistance development in Staphylococcus aureus isolate EMRAS-15 assessed as prolonged length of subculture to develop Linezolid resistance at 4 times MIC and 0.25 times IC50 after 25 days; type: functional, organism-based
Outline: as §1

Staphylococcus aureus [5] = assay: Suppression of drug resistance development in Staphylococcus aureus RN4220 assessed as assessed as prolonged length of subculture to develop Linezolid resistance at 0.25 times IC50
Staphylococcus aureus [6] = assay: Antibacterial activity against Staphylococcus aureus KM50 after 18 to 24 hrs by broth microdilution method selected after 16 ug/ml drug exposure for 6 hrs by culture absorbance method; type: functional
Outline: (§2)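 Broth microdilution in Mueller-Hinton broth per BSAC guidelines. MIC read as the lowest concentration completely inhibiting visible growth after 18 to 24 h at 37°C. Strains were linezolid-selected derivatives recovered from repeated 6-h linezolid exposure cycles.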

Staphylococcus aureus [7] = assay: Antibacterial activity against Staphylococcus aureus KM187 after 18 to 24 hrs by broth microdilution method selected after 16 ug/ml drug exposure for 6 hrs by culture absorbance method; type: functional
Outline: as §2

Staphylococcus aureus [8] = assay: Suppression of drug resistance development in LZD intermediate-resistant Staphylococcus aureus KM183 assessed as prolonged length of subculture to develop Linezolid resistance at 4 times MIC and 0.25 times IC50 after 8 days; type: functional, organism-based
Outline: as §1

Staphylococcus aureus [9] = assay: Antibacterial activity against Staphylococcus aureus KM53 after 18 to 24 hrs by broth microdilution method selected after 16 ug/ml drug exposure for 6 hrs by culture absorbance method; type: functional
Outline: as §2

Staphylococcus aureus [10] = assay: Antibacterial activity against Staphylococcus aureus KM52 after 18 to 24 hrs by broth microdilution method selected after 16 ug/ml drug exposure for 6 hrs by culture absorbance method; type: functional
Outline: as §2

Staphylococcus aureus [11] = assay: Antibacterial activity against Staphylococcus aureus KM183 after 18 to 24 hrs by broth microdilution method selected after 16 ug/ml drug exposure for 6 hrs by culture absorbance method; type: functional
Outline: as §2

Staphylococcus aureus [12] = assay: Antibacterial activity against Staphylococcus aureus KM51 after 18 to 24 hrs by broth microdilution method selected after 16 ug/ml drug exposure for 6 hrs by culture absorbance method; type: functional
Outline: as §2

Staphylococcus aureus [13] = assay: Suppression of drug resistance development in Staphylococcus aureus RN4220 assessed as assessed as prolonged length of subculture to develop Linezolid resistance at 0.25 times MIC; type: functional

## CC(=O)O[C@H]1C[C@@]2(C)[C@@H](C[C@@H](O)[C@H]3[C@@]4(C)CC[C@@H](O)[C@@H](C)[C@@H]4CC[C@@]32C)/C1=C(\CCC=C(C)C)C(=O)O
Staphylococcus aureus [1]
  inhibition: Active
Staphylococcus aureus [2]
  Activity: Active
Staphylococcus aureus [3]
  Activity: Active
Staphylococcus aureus [4]
  Activity: Active

## CO[C@H]1/C=C/O[C@@]2(C)Oc3c(C)c(O)c4c(O)c(c(/C=N/N5CCN(C)CC5)c(O)c4c3C2=O)NC(=O)/C(C)=C\C=C\[C@H](C)[C@H](O)[C@@H](C)[C@@H](O)[C@@H](C)[C@H](OC(C)=O)[C@@H]1C
Staphylococcus aureus [1]
  inhibition: Active
Staphylococcus aureus [2]
  Activity: Active
Staphylococcus aureus [3]
  Activity: Active

## O=C(O)c1cn(C2CC2)c2cc(N3CCNCC3)c(F)cc2c1=O [CIPROFLOXACIN]
Staphylococcus aureus [5]
  Time: 14 days

## CC(=O)NC[C@H]1CN(c2ccc(N3CCOCC3)c(F)c2)C(=O)O1 [LINEZOLID]
Staphylococcus aureus [2]
  Activity: Active
Staphylococcus aureus [6]
  MIC: 32 µg/mL (≈ 94.9 µM)
Staphylococcus aureus [7]
  MIC: 32 µg/mL (≈ 94.9 µM)
Staphylococcus aureus [8]
  Activity: Active
Staphylococcus aureus [9]
  MIC: 32 µg/mL (≈ 94.9 µM)
Staphylococcus aureus [10]
  MIC: 32 µg/mL (≈ 94.9 µM)
Staphylococcus aureus [11]
  MIC: 16 µg/mL (≈ 47.4 µM)
Staphylococcus aureus [12]
  MIC: 32 µg/mL (≈ 94.9 µM)

## CO[C@@H]1[C@@H](OC(N)=O)[C@@H](O)[C@H](Oc2ccc3c(O)c(NC(=O)c4ccc(O)c(CC=C(C)C)c4)c(=O)oc3c2C)OC1(C)C [NOVOBIOCIN]
Staphylococcus aureus [5]
  Time: 14 days

## CN(C)[C@@H]1C(O)=C(C(N)=O)C(=O)[C@@]2(O)C(O)=C3C(=O)c4c(O)cccc4[C@@](C)(O)[C@H]3C[C@@H]12 [TETRACYCLINE]
Staphylococcus aureus [5]
  Time: 14 days

## GENTAMICIN
Staphylococcus aureus [13]
  TIME: 336 h
